Source: ChEMBL document CHEMBL2203173 (J Med Chem, 2012)

Key:
Mus musculus [1] = assay: Toxicity in BALB/c nu/nu mouse xenografted with human DMS53 cells assessed as change in spleen weight at 10 mg/kg, po administered for 3 times a week measured after 20 days; type: organism-based, DMS-53; design: dose 10 mg/kg, route oral; details: in vivo, 480 h
Outline: (§1)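 DMS-53 xenograft nude mice were gavaged 3 times/week in 30% propylene glycol/saline vehicle for 20 days and then sacrificed. Organ weights and histology of spleen, kidney, liver, heart, lungs and brain were compared with vehicle controls. n = 6-11 mice/condition.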

[2] = Toxicity in po dosed BALB/c nu/nu mouse xenografted with human DMS53 cells measured for 28 days; type: organism-based, DMS-53; details: in vivo
Outline: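 Oral dose-range-finding study to set the maximum tolerated dose in nude mice bearing DMS-53 tumors, with dosing over a 28-day treatment period.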

Mus musculus [3] = assay: Cardiotoxicity in human DMS53 cells xenografted BALB/c nu/nu mouse at 10 mg/kg, po administered for 3 times a week measured after 20 days; type: toxicity, organism-based, DMS-53; design: dose 10 mg/kg, route oral; details: in vivo, 480 h
Outline: (§2)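 DMS-53 xenograft nude mice given oral gavage 3 times/week in 30% propylene glycol/saline for 20 days. Heart sections taken after 20 days were stained with Gomori Trichrome for fibrosis and viewed at 100×. Other organs were examined histologically.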

Mus musculus [4] = assay: Cardiotoxicity in BALB/c nu/nu mouse xenografted with human DMS53 cells at 7.5 mg/kg, po administered for 3 times a week measured after 20 days; type: toxicity, organism-based, DMS-53; design: dose 7.5 mg/kg, route oral; details: in vivo, 480 h; outline: as §2
Mus musculus [5] = assay: Toxicity in BALB/c nu/nu mouse xenografted with human DMS53 cells assessed as cardiac fibrosis at 20 mg/kg, po administered for 3 times a week measured after 20 days using Gomori Trichrome stain; type: organism-based, Heart, DMS-53; design: dose 20 mg/kg, route oral; details: in vivo, 480 h; outline: as §2
Mus musculus [6] = assay: Toxicity in BALB/c nu/nu mouse xenografted with human DMS53 cells assessed as cardiac fibrosis at 10 mg/kg, po administered for 3 times a week measured after 20 days using Gomori Trichrome stain; type: organism-based, Heart, DMS-53; design: dose 10 mg/kg, route oral; details: in vivo, 480 h; outline: as §2
Mus musculus [7] = assay: Toxicity in BALB/c nu/nu mouse xenografted with human DMS53 cells assessed as change in brain histology at 20 mg/kg, po administered for 3 times a week measured after 20 days; type: organism-based, DMS-53; design: dose 20 mg/kg, route oral; details: in vivo, 480 h
Outline: (§3)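 Nude mice bearing DMS-53 xenografts gavaged 3 times/week for 20 days, vehicle 30% propylene glycol/saline, vehicle controls, n = 6-11 mice/condition. Sacrifice on day 20. Organ weights and hematological indices recorded. Spleen, kidney, liver, heart, lungs and brain examined histologically, hearts stained with Gomori Trichrome for fibrosis.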

Mus musculus [8] = assay: Toxicity in BALB/c nu/nu mouse xenografted with human DMS53 cells assessed as change in brain histology at 10 mg/kg, po administered for 3 times a week measured after 20 days; type: organism-based, DMS-53; design: dose 10 mg/kg, route oral; details: in vivo, 480 h; outline: as §3
Mus musculus [9] = assay: Toxicity in BALB/c nu/nu mouse xenografted with human DMS53 cells assessed as change in brain histology at 7.5 mg/kg, po administered for 3 times a week measured after 20 days; type: organism-based, DMS-53; design: dose 7.5 mg/kg, route oral; details: in vivo, 480 h; outline: as §3
Mus musculus [10] = assay: Toxicity in BALB/c nu/nu mouse xenografted with human DMS53 cells assessed as change in lungs histology at 20 mg/kg, po administered for 3 times a week measured after 20 days; type: organism-based, DMS-53; design: dose 20 mg/kg, route oral; details: in vivo, 480 h; outline: as §3
Mus musculus [11] = assay: Toxicity in BALB/c nu/nu mouse xenografted with human DMS53 cells assessed as change in lungs histology at 10 mg/kg, po administered for 3 times a week measured after 20 days; type: organism-based, DMS-53; design: dose 10 mg/kg, route oral; details: in vivo, 480 h; outline: as §3
Mus musculus [12] = assay: Toxicity in BALB/c nu/nu mouse xenografted with human DMS53 cells assessed as change in lungs histology at 7.5 mg/kg, po administered for 3 times a week measured after 20 days; type: organism-based, DMS-53; design: dose 7.5 mg/kg, route oral; details: in vivo, 480 h; outline: as §1
Mus musculus [13] = assay: Toxicity in BALB/c nu/nu mouse xenografted with human DMS53 cells assessed as change in heart histology at 20 mg/kg, po administered for 3 times a week measured after 20 days; type: organism-based, DMS-53; design: dose 20 mg/kg, route oral; details: in vivo, 480 h; outline: as §3
Mus musculus [14] = assay: Toxicity in BALB/c nu/nu mouse xenografted with human DMS53 cells assessed as change in heart histology at 10 mg/kg, po administered for 3 times a week measured after 20 days; type: organism-based, DMS-53; design: dose 10 mg/kg, route oral; details: in vivo, 480 h; outline: as §3
Mus musculus [15] = assay: Toxicity in BALB/c nu/nu mouse xenografted with human DMS53 cells assessed as change in heart histology at 7.5 mg/kg, po administered for 3 times a week measured after 20 days; type: organism-based, DMS-53; design: dose 7.5 mg/kg, route oral; details: in vivo, 480 h; outline: as §3
Mus musculus [16] = assay: Toxicity in BALB/c nu/nu mouse xenografted with human DMS53 cells assessed as change in liver histology at 20 mg/kg, po administered for 3 times a week measured after 20 days; type: organism-based, DMS-53; design: dose 20 mg/kg, route oral; details: in vivo, 480 h; outline: as §3
Mus musculus [17] = assay: Cardiotoxicity in human DMS53 cells xenografted BALB/c nu/nu mouse at 20 mg/kg, po administered for 3 times a week measured after 20 days; type: toxicity, organism-based, DMS-53; design: dose 20 mg/kg, route oral; details: in vivo, 480 h; outline: as §2
Mus musculus [18] = assay: Toxicity in BALB/c nu/nu mouse xenografted with human DMS53 cells assessed as change in liver histology at 10 mg/kg, po administered for 3 times a week measured after 20 days; type: organism-based, DMS-53; design: dose 10 mg/kg, route oral; details: in vivo, 480 h; outline: as §3
Mus musculus [19] = assay: Toxicity in BALB/c nu/nu mouse xenografted with human DMS53 cells assessed as change in liver histology at 7.5 mg/kg, po administered for 3 times a week measured after 20 days; type: organism-based, DMS-53; design: dose 7.5 mg/kg, route oral; details: in vivo, 480 h; outline: as §3
Mus musculus [20] = assay: Toxicity in BALB/c nu/nu mouse xenografted with human DMS53 cells assessed as change in kidney histology at 20 mg/kg, po administered for 3 times a week measured after 20 days; type: organism-based, DMS-53; design: dose 20 mg/kg, route oral; details: in vivo, 480 h; outline: as §3
Mus musculus [21] = assay: Toxicity in BALB/c nu/nu mouse xenografted with human DMS53 cells assessed as change in kidney histology at 10 mg/kg, po administered for 3 times a week measured after 20 days; type: organism-based, DMS-53; design: dose 10 mg/kg, route oral; details: in vivo, 480 h; outline: as §3
Mus musculus [22] = assay: Toxicity in BALB/c nu/nu mouse xenografted with human DMS53 cells assessed as change in kidney histology at 7.5 mg/kg, po administered for 3 times a week measured after 20 days; type: organism-based, DMS-53; design: dose 7.5 mg/kg, route oral; details: in vivo, 480 h; outline: as §3
Mus musculus [23] = assay: Toxicity in BALB/c nu/nu mouse xenografted with human DMS53 cells assessed as change in spleen histology at 20 mg/kg, po administered for 3 times a week measured after 20 days; type: organism-based, DMS-53; design: dose 20 mg/kg, route oral; details: in vivo, 480 h; outline: as §1
Mus musculus [24] = assay: Toxicity in BALB/c nu/nu mouse xenografted with human DMS53 cells assessed as change in spleen histology at 10 mg/kg, po administered for 3 times a week measured after 20 days; type: organism-based, DMS-53; design: dose 10 mg/kg, route oral; details: in vivo, 480 h; outline: as §1
Mus musculus [25] = assay: Toxicity in BALB/c nu/nu mouse xenografted with human DMS53 cells assessed as change in spleen histology at 7.5 mg/kg, po administered for 3 times a week measured after 20 days; type: organism-based, DMS-53; design: dose 7.5 mg/kg, route oral; details: in vivo, 480 h; outline: as §1
Mus musculus [26] = assay: Toxicity in BALB/c nu/nu mouse xenografted with human DMS53 cells assessed as change in hematocrit level at 10 mg/kg, po administered for 3 times a week measured after 20 days; type: organism-based, DMS-53; design: dose 10 mg/kg, route oral; details: in vivo, 480 h; outline: as §3
Mus musculus [27] = assay: Toxicity in BALB/c nu/nu mouse xenografted with human DMS53 cells assessed as change in hemoglobin level at 10 mg/kg, po administered for 3 times a week measured after 20 days; type: organism-based, DMS-53; design: dose 10 mg/kg, route oral; details: in vivo, 480 h; outline: as §3
MRC5 = assay: Antiproliferative activity at human MRC5 cells after 72 hrs by MTT assay; type: functional, cell-based; details: MRC5, 72 h
A549 = assay: Antiproliferative activity at human A549 cells after 72 hrs by MTT assay; type: functional, cell-based
DMS-53 = assay: Antiproliferative activity at human DMS53 cells after 72 hrs by MTT assay; type: functional, cell-based; details: Homo sapiens, DMS-53, 72 h
Mus musculus [28] = assay: Toxicity in BALB/c nu/nu mouse xenografted with human DMS53 cells assessed as change in heart weight at 10 mg/kg, po administered for 3 times a week measured after 20 days; type: organism-based, DMS-53; design: dose 10 mg/kg, route oral; details: in vivo, 480 h; outline: as §3

Structure (SMILES): CCN(C)C(=S)NN=C(c1ccccn1)c1ccccn1.Cl
- Activity (Mus musculus [1]): Non-toxic
- MTD at 672 h [2]: 10 mg/kg
- Activity (Mus musculus [3]): Non-toxic
- Activity (Mus musculus [4]): Non-toxic
- Activity (Mus musculus [5]): Non-toxic
- Activity (Mus musculus [6]): Non-toxic
- Activity (Mus musculus [7]): Non-toxic
- Activity (Mus musculus [8]): Non-toxic
- Activity (Mus musculus [9]): Non-toxic
- Activity (Mus musculus [10]): Non-toxic
- Activity (Mus musculus [11]): Non-toxic
- Activity (Mus musculus [12]): Non-toxic
- Activity (Mus musculus [13]): Non-toxic
- Activity (Mus musculus [14]): Non-toxic
- Activity (Mus musculus [15]): Non-toxic
- Activity (Mus musculus [16]): Non-toxic
- Activity (Mus musculus [17]): Non-toxic
- Activity (Mus musculus [18]): Non-toxic
- Activity (Mus musculus [19]): Non-toxic
- Activity (Mus musculus [20]): Non-toxic
- Activity (Mus musculus [21]): Non-toxic
- Activity (Mus musculus [22]): Non-toxic
- Activity (Mus musculus [23]): Non-toxic
- Activity (Mus musculus [24]): Non-toxic
- Activity (Mus musculus [25]): Non-toxic
- Activity (Mus musculus [26]): Toxic
- Activity (Mus musculus [27]): Toxic
- IC50 (MRC5): > 10000 nM
- IC50 (A549; a549): 1 nM
- IC50 (DMS-53): 6 nM
- Activity (Mus musculus [28]): Toxic

Structure (SMILES): CN(C(=S)NN=C(c1ccccn1)c1ccccn1)C1CCCCC1.Cl
- Activity (Mus musculus [1]): Non-toxic
- MTD at 672 h [2]: 20 mg/kg
- Activity (Mus musculus [3]): Non-toxic
- Activity (Mus musculus [4]): Non-toxic
- Activity (Mus musculus [5]): Non-toxic
- Activity (Mus musculus [6]): Non-toxic
- Activity (Mus musculus [7]): Non-toxic
- Activity (Mus musculus [8]): Non-toxic
- Activity (Mus musculus [9]): Non-toxic
- Activity (Mus musculus [10]): Non-toxic
- Activity (Mus musculus [11]): Non-toxic
- Activity (Mus musculus [12]): Non-toxic
- Activity (Mus musculus [13]): Non-toxic
- Activity (Mus musculus [14]): Non-toxic
- Activity (Mus musculus [15]): Non-toxic
- Activity (Mus musculus [16]): Non-toxic
- Activity (Mus musculus [17]): Non-toxic
- Activity (Mus musculus [18]): Non-toxic
- Activity (Mus musculus [19]): Non-toxic
- Activity (Mus musculus [20]): Non-toxic
- Activity (Mus musculus [21]): Non-toxic
- Activity (Mus musculus [22]): Non-toxic
- Activity (Mus musculus [23]): Non-toxic
- Activity (Mus musculus [24]): Non-toxic
- Activity (Mus musculus [25]): Non-toxic
- Activity (Mus musculus [26]): Non-toxic
- Activity (Mus musculus [27]): Non-toxic
- IC50 (MRC5): > 10000 nM
- IC50 (A549; Homo sapiens, A549, 72 h): 4 nM
- IC50 (DMS-53): 7 nM
- Activity (Mus musculus [28]): Non-toxic
